Series [1] in a line: Toxicity against ATSD patient fibroblasts assessed as reduction in beta-galactosidase activity at >400 uM. The format is cell-based. More on the design: scale not given: the % may be the effect or the level left. As to conditions: human, fibroblast.
Series [2] in a line: Toxicity against ATSD patient fibroblasts assessed as reduction in beta-galactosidase activity at. The format is cell-based. Particulars: human, fibroblast.
Series [3] has as its system T1, Beta-hexosaminidase subunit alpha (Homo sapiens), P06865 [G269S].
T1 sequence (whole entry): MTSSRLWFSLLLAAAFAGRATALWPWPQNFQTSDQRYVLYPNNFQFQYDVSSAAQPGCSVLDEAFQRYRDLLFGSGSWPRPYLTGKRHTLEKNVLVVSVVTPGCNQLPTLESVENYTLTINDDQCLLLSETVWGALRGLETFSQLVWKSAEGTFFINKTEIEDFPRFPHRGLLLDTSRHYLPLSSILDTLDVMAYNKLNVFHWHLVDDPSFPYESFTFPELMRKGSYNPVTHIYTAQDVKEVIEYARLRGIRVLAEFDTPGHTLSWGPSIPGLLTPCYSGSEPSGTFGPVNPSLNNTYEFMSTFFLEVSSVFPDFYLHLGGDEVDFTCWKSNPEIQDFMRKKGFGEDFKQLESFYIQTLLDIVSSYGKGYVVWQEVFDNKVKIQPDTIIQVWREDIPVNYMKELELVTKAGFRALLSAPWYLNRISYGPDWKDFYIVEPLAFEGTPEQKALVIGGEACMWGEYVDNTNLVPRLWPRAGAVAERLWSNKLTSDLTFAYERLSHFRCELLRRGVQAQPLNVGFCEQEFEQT
Nature of the series: Chaperoning efficacy at HexA alpha G269S mutant in ATSD patient fibroblasts assessed as drug level causing maximum increase in enzyme activity using MUGS substrate incubated for 1 to 2 hrs by spectrofluorometry relative to control. Put shortly: (§1)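 G269S-homozygous ATSD patient fibroblasts plated at 70−90% confluence and treated 5 days with serially diluted compound in DMEM/10% FBS, DMSO held at 1%. After PBS washes, cells were lysed in McIlvaine buffer pH 4.5 with 0.4% Triton X-100 and 0.025% HSA at 4 °C for 30 min. Lysate was incubated with MUGS (1.6 mM) at 37 °C for 1−2 h and stopped with 0.1 M MAP pH 10.5. Fluorescence read at Ex 365/Em 450 nm. Activity expressed relative to mock (1% DMSO) cells; triplicates.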

For series [4] the test system is unchanged. Nature of the series: Chaperoning efficacy at HexA alpha G269S mutant in ATSD patient fibroblasts assessed as maximum increase in enzyme activity using MUGS substrate incubated for 1 to 2 hrs by spectrofluorometry relative to control. An outline of the steps:
as §1

In series [5] the target is T2, Beta-N-acetyl-D-hexosaminidase-A/B (Homo sapiens, UniProt P07686+P06865).
T2 sequence (P07686 whole entry): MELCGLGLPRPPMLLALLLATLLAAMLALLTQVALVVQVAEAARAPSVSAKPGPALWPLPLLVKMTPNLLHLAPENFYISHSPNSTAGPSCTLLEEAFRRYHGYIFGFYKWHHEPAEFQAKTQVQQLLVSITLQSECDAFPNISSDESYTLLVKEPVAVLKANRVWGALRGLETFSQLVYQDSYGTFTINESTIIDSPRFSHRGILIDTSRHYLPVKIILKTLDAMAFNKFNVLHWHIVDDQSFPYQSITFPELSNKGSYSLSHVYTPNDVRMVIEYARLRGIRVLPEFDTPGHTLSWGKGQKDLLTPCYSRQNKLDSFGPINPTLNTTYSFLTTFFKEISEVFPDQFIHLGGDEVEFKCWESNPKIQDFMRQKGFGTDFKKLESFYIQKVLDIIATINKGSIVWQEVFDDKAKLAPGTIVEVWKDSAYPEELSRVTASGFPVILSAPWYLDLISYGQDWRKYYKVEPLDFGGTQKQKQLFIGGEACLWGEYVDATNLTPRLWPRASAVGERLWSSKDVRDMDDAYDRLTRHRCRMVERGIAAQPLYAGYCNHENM
T2 sequence (P06865 whole entry): T1 sequence (whole entry) with S269G
Nature of the series: Inhibition of human placental HexA using pNPGlcNAc substrate.

Series [6] addresses Signal transducer and activator of transcription 3 (Homo sapiens) (UniProt P40763). Nature of the series: Inhibition of STAT3 phosphorylation at 100 uM.
Series [7] deals with T3, Dihydrofolate reductase (Homo sapiens) (UniProt P00374).
T3 sequence (whole entry): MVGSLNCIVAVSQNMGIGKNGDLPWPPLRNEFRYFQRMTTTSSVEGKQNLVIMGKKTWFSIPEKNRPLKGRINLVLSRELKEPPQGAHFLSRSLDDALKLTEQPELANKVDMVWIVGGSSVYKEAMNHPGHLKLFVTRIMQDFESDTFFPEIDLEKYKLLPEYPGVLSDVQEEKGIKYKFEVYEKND
Nature of the series: Inhibition of human DHFR.

Series [8] relates to T1, Beta-hexosaminidase subunit alpha (Homo sapiens), P06865 [G269S]. Nature of the series: Chaperoning efficacy at HexA alpha G269S mutant in ATSD patient fibroblasts assessed as maximum increase in enzyme activity using MUGS substrate incubated for 1 to 2 hrs by spectrofluorometry relative to pyrimethamine.
Series [9] can be described thus: Toxicity against ATSD patient fibroblasts assessed as reduction in beta-galactosidase activity at >200 uM. The series is classed as cell-based. Particulars: human, fibroblast.
Series [10] concerns the target Beta-hexosaminidase subunit alpha (Homo sapiens, UniProt P06865, G269S). Nature of the series: Inhibition of HexA alpha G269S mutant in ATSD patient fibroblasts using MUG substrate incubated for 1 to 2 hrs at pH 4.5 by spectrofluorometry.

The term IC50 denotes the concentration that gives 50% inhibition.

SMILES strings stand for the structures. Where a chain is given by its changes, count along the chain named. Activity calls are given as the source filed them. No cut-off for these calls is given here.

Signal transducer and activator of transcription 3 (Homo sapiens), sequence (P40763 whole entry): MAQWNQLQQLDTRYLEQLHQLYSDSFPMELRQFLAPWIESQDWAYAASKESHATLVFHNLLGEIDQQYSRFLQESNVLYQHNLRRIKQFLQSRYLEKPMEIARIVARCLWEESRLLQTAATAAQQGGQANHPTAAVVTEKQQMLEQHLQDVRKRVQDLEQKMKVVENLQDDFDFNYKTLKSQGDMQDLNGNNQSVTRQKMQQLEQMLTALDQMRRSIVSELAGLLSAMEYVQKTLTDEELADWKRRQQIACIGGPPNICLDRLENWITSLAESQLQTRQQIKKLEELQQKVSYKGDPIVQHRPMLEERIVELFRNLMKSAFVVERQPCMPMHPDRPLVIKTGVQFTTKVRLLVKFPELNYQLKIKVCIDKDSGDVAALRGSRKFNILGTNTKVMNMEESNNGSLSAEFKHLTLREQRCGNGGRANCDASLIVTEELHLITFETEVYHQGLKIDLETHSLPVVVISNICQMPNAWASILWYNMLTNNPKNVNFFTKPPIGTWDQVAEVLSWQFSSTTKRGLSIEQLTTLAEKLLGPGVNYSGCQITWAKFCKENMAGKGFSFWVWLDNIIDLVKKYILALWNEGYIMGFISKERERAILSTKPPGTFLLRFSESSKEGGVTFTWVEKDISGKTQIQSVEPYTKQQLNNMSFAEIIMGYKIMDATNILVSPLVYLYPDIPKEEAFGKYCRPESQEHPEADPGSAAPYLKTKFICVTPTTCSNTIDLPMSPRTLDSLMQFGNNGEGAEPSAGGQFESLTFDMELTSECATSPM

On to `CCc1nc(N)nc(N)c1-c1ccc(C(F)(F)F)cc1`, for which the figures for the Activity in series [1], in [2] and in series [3] were more than 60%, “Toxic” and 30 µM, respectively. Also, the fold change (FC) in series [4] was 2.2.

`Cc1nc(N)nc(N)c1-c1ccc(Cl)cc1` came in with an IC50 in series [5] of more than 560 µM.

Regarding `CCc1nc(N)nc(N)c1-c1ccc(Cl)cc1` [PYRIMETHAMINE], the inhibition result in series [6] and in [7] was “Active” throughout. In addition, the Activity in series [1] is more than 60%; in series [2], “Toxic”; in series [3], 30 µM. In addition, the fold change (FC) in series [4] amounted to 2.1.

For `CCCc1nc(N)nc(N)c1-c1ccc(Cl)cc1`, in [4], the fold change (FC) came out at 1.5.

In the case of `CCc1nc(N)ncc1-c1ccc(C(F)(F)F)cc1`, the IC50 in series [5] is more than 400 µM.

Compound `NCc1nc(N)nc(N)c1-c1ccc(Cl)cc1` registered an IC50 in series [5] of 180 µM.

Take `CC(C)c1nc(N)nc(N)c1-c1ccc(Cl)cc1`: in [5], the half-maximal inhibitory concentration (IC50) was more than 410 µM.

In turn, `CCc1ncncc1-c1ccc(C(F)(F)F)cc1` displayed an IC50 in series [5] of more than 940 µM.

`CCc1nc(N)nc(N)c1-c1ccccc1C`: the Activity in series [1] is more than 60%; in [8], 30%; in series [3], 100 µM. For the same compound, the fold change (FC) in series [4] came out at 2.3. The same compound came in with an IC50 in series [5] of 43 µM.

As for `CCc1nc(N)nc(N)c1-c1ccc(C)cc1`, the Activity in series [1] was more than 60%; in series [2] it was “Toxic”; in series [3] it was 30 µM. Besides, the fold change (FC) in series [4] was 1.7. The compound also had an IC50 in series [5] of 40 µM.

`CCc1nc(N)ncc1-c1ccc(Cl)cc1` registered a half-inhibitory concentration (IC50) in series [5] of more than 400 µM.

As for `CCc1nc(N)nc(N)c1-c1cc(C)cc(C)c1`, the figures for the Activity in [1], in series [8] and in series [3] were more than 60%, 30% and 100 µM, respectively. Also, the fold change (FC) in series [4] stood at 2.5.

As for `CCc1nc(N)nc(N)c1-c1ccccc1`, the Activity result was “Toxic” in [9], “Non-toxic” in series [1] and 30% in [8]. In addition, the inhibition entry in [7] was “Active”. Half-maximal inhibition in series [10] (IC50) was put at 27 µM. In addition, in [4], the fold change (FC) worked out at 2.7.

Take `CCc1nc(N)nc(N)c1-c1ccc(OC)cc1`: the Activity in series [1] was more than 60%; in series [2] it was “Toxic”; in series [3], 30 µM. For the same compound, the fold change (FC) in series [4] was 2. The same compound had an IC50 in series [5] of 18 µM.

In series [5], `CCCCc1nc(N)nc(N)c1-c1ccc(Cl)cc1` came in with an IC50 of more than 1400 µM.

Take `CCc1nc(N)nc(N)c1-c1cccc(C)c1`: the Activity is more than 60% in [1], 30% in series [8] and 100 µM in series [3]. The fold change (FC) in series [4] came to 2.9.

`CCc1nc(N)[nH]c(=O)c1-c1ccc(Cl)cc1` had an IC50 in series [5] of more than 2100 µM.
